Measured values gathered from unrelated publications.
DYRK2: Dual specificity tyrosine-phosphorylation-regulated kinase 2 (DYRK2, Homo sapiens, UniProt Q92630)
ADAM17: Disintegrin and metalloproteinase domain-containing protein 17 (ADAM17, Homo sapiens, UniProt P78536)

| SMILES | target | observed | action | technique | tested at | inhibition [%] |
| --- | --- | --- | --- | --- | --- | --- |
| C#Cc1n[nH]c2c(-c3cn([C@@H](C)c4ccccc4)c(=O)[nH]c3=O)cc(F)cc12 | DYRK2 | enzyme activity | inhibitor | – | 0.1 µM | 7.9 |
| CN(C)C(=O)COC(=O)Cc1ccc(OC(=O)c2ccc(NC(=N)N)cc2)cc1 | ADAM17 | enzyme activity | inhibitor | – | 10 µM | 6 |
| CC(C)C[C@H](NC(=O)[C@H](Cc1ccccc1)NC(=O)c1cnccn1)B(O)O | Cathepsin G (CTSG, Homo sapiens, UniProt P08311) | enzyme activity | inhibitor | – | 33 µM | 61.8 |
| CC(C)C[C@H](CC(=O)NO)C(=O)N[C@H](C(=O)N[C@@H](C)C(=O)NCCN)C(C)(C)C | ADAM17 | enzyme activity | inhibitor | – | 0.1 µM | 0 |
| COc1c2c(cc3c1OCO3)CC[N+](C)=C2.[Cl-] | Glycogen synthase kinase-3 beta (GSK3B, Homo sapiens, UniProt P49841) | enzyme activity | inhibitor | ADP detection | 100 µM | 9.2 |
| C#Cc1n[nH]c2c(-c3cn([C@@H](C)c4ccccn4)c(=O)[nH]c3=O)cc(F)cc12 | DYRK2 | enzyme activity | inhibitor | – | 0.1 µM | -0.2 |
| CCN(CC)CCCC[C@H](NC(=O)[C@H](CC(C)C)NC(=O)[C@H](C)NC(=O)[C@H](Cc1ccccc1)NC(=O)c1ccc(C(C)(C)C)cc1)C(=O)N[C@@H](CO)C(=O)OC | Vasopressin V1a receptor (AVPR1A, Homo sapiens, UniProt P37288) | ligand displacement | – | radioligand | 10 µM | 85 |
| Cn1cc(-c2cc(F)cc(N3CCn4c(cc5c4CCCC5)C3=O)c2CO)cc(Nc2ccc(N3CCN(C4COC4)CC3)cn2)c1=O | Phosphatidylinositol 4,5-bisphosphate 3-kinase catalytic subunit alpha isoform (PIK3CA, Homo sapiens, UniProt P42336) | enzyme activity | inhibitor | – | 0.1 µM | -7 |
| C[C@H](C(=O)N[C@H]1COc2ccccc2[C@@H]1S(C)(=O)=O)c1ccc(F)cc1 | Vasopressin V1b receptor (AVPR1B, Homo sapiens, UniProt P47901) | cell-free assay | – | – | 10 µM | 26 |
| COc1cc(Nc2ncc(F)c(Nc3ccc4c(n3)NC(=O)C(C)(C)O4)n2)cc(OC)c1OC | Mitogen-activated protein kinase kinase kinase 12 (MAP3K12, Homo sapiens, UniProt Q12852) | binding | – | competition with immobilised ligand | 10 µM | 32 |
| c1ccc(C(NCCNC(c2ccccc2)c2ccccc2)c2ccccc2)cc1 | Gamma-aminobutyric acid type B receptor subunit 1 (GABBR1, Homo sapiens, UniProt Q9UBS5) | cell-free assay | – | – | 10 µM | -14 |
| COCc1c(-c2cc3cc(C)cc(OC)c3s2)c2c(N)ncnn2c1CN1CCNC(=O)C1 | Motilin receptor (MLNR, Homo sapiens, UniProt O43193) | ligand displacement | – | radioligand | 10 µM | 18 |
